The target of test [1] is human Survivin H80A (human) (UniProt O15392). Kind of test: ITC. A general note: ITC needs no label: the signal is the heat of the interaction.
Test [2] has as its target human Survivin K62A (human) (UniProt O15392). Kind of test: ITC.
In another test the target is human Survivin H80R (Homo sapiens, UniProt O15392, H80R). The test can be described thus: ITC binding of histone H3 peptides to human Survivin H80R. The settings on record: pH 6.8, 25°C, HEPES:citric acid:Ches, 10 mM β-mercaptoethanol, single-site model, n/b = no binding. In a few lines: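 Mutant human Survivin from bacteria, Ni2+-resin purified, octahistidine tag removed by thrombin, then Superdex200. ITC at pH 6.8 in citric acid–Ches–HEPES buffer, 25°C. 1.2 mM histone H3 tail peptide titrated into 0.1 mM protein over sixteen injections 180 s apart. Kd from a single-site fit with stoichiometry, ΔH and Ka variable, using a baseline offset for dilution heats.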
Chain of human Survivin H80R (O15392 whole entry H80R): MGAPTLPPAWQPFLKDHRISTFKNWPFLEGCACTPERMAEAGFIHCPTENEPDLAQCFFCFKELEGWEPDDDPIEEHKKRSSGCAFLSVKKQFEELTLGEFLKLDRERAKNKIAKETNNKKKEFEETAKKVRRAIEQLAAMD

Test [3] addresses X. laevis class B Survivin (xl wt, xSurvivin-B) (Xenopus laevis, UniProt Q8JGN5). Kind of test: ITC binding of histone H3 peptides to Xenopus Survivin class B wild type. The settings on record: pH 8.2, 25°C, HEPES:citric acid:Ches, 10 mM β-mercaptoethanol, single-site model, n/b = no binding.
The target of test [4] is human Survivin (hs wt, class A) (Homo sapiens, UniProt O15392). The test can be described thus: ITC binding of histone H3 peptides to human Survivin wild type.
Chain of human Survivin (hs wt, class A) (O15392 whole entry): as the sequence (O15392 whole entry H80R) above, with R80H counted along it
In test [5] the target is human Survivin K62A (Homo sapiens, UniProt O15392, K62A). The test can be described thus: ITC binding of histone H3 peptides to human Survivin K62A. In a few lines: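 ITC at pH 7.8 with recombinant human Survivin K62A (bacterially expressed, His tag thrombin-cleaved, gel-filtered) binding H3T3ph(1-4) and unmodified H3(1-4) peptides. Syringe peptide 1.2 mM, cell protein 0.1 mM, sixteen injections 180 s apart. Kd from a single-binding-site model with stoichiometry, ΔH and Ka variable. Baseline offset corrects for heats of dilution.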
Chain of human Survivin K62A (Homo sapiens, UniProt O15392, K62A) (O15392 whole entry K62A): as the sequence (O15392 whole entry H80R) above, with K62A, R80H counted along it

Test [6] deals with T1, Xenopus laevis class B Survivin R89H (X. laevis, UniProt Q8JGN5 1-160, R89H). Kind of test: ITC.
T1 sequence (Q8JGN5 whole entry R89H): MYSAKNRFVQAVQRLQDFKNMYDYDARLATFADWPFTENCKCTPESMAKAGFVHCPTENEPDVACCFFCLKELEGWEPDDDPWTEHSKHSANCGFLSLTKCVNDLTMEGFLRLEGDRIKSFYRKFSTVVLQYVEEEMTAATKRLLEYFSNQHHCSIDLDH
The target in test [7] is T2, human Survivin wild type (human, UniProt O15392 1-142). Kind of test: ITC.
T2 sequence (O15392 whole entry): as the sequence (O15392 whole entry H80R) above, with R80H counted along it
In test [8] the target is T1, Xenopus laevis class B Survivin R89H. The test can be described thus: ITC. This is another data set of the same source.
Test [9] addresses T2, human Survivin wild type. Kind of test: ITC. The source holds these as a separate data set.
Test [10] addresses T2, human Survivin wild type. Kind of test: ITC. This is another data set of the same source.
Test [11] has as its target human Survivin K62A (human, UniProt O15392 1-142, K62A). The test can be described thus: crystal structure.
Test [12] deals with T2, human Survivin wild type. The test can be described thus: ITC. This is another data set of the same source.
Test [13] deals with T2, human Survivin wild type. Kind of test: ITC. This is another data set of the same source.
Test [14] has as its target T2, human Survivin wild type. Kind of test: ITC. The source holds these as a separate data set.
For test [15], the target named is T2, human Survivin wild type. The test can be described thus: ITC. The source holds these as a separate data set.
The target of test [16] is human Survivin wild type (human) (UniProt O15392). The test can be described thus: ITC.
Chain of human Survivin wild type (human) (O15392 whole entry): as the sequence (O15392 whole entry H80R) above, with R80H counted along it

One may read the Kd as the free concentration of one partner at which half of the binding sites on the other are occupied at equilibrium, for simple one-to-one binding. Low readings indicate higher affinity, high ones lower affinity. For orientation: stoichiometry N means a count of units in the complex or per binding partner.

Read-outs that look alike come from different tables or passages of the source. Square brackets hold non-standard residues; d marks the D form. Ends that are not written are not given here. Peptide text beside a SMILES is read from it. pT = C[C@@H](OP(=O)(O)O)[C@H](N)C(=O)O

Chain of human Survivin K62A (human) (O15392 whole entry K62A): as the sequence (O15392 whole entry H80R) above, with K62A, R80H counted along it
Chain of human Survivin H80A (human) (O15392 whole entry H80A): as the sequence (O15392 whole entry H80R) above, with R80A counted along it
Chain of human Survivin K62A (human, UniProt O15392 1-142, K62A) (O15392 whole entry K62A): as the sequence (O15392 whole entry H80R) above, with K62A, R80H counted along it
Chain of X. laevis class B Survivin (xl wt, xSurvivin-B) (Q8JGN5 whole entry): as the sequence (Q8JGN5 whole entry R89H) above, with H89R counted along it

In test [1], “histone H3 N-terminal peptide ARTK, unmodified” yielded a dissociation constant Kd of 236 µM, a dH of -3300 cal/mol and a stoichiometry N of 0.99. In test [2], the Kd stood at 31.3 µM, the dH was -4610 cal/mol and the stoichiometry N was found to be 1.22.

On to `C[C@H](N)C(=O)N[C@@H](CCCNC(=N)N)C(=O)N[C@H](C(=O)N[C@@H](CCCCN)C(=O)N[C@@H](CCC(N)=O)C(=O)N[C@H](C(=O)N[C@@H](C)C(=O)N[C@@H](CCCNC(=N)N)C(=O)N[C@@H](CCCCN)C(=O)N[C@@H](CO)C(=O)N[C@H](C(=O)NCC(=O)O)[C@@H](C)O)[C@@H](C)O)[C@@H](C)O` [H3T3(1-12)], for which the “Kd (dissociation constant)” value (on human Survivin H80R; in [3]) was “n/b” each time.

In the case of `C[C@H](N)C(=O)N[C@@H](CCCNC(=N)N)C(=O)N[C@H](C(=O)N[C@@H](CCCCN)C(=O)O)[C@@H](C)O` [H3T3(1-4)] (H-ARTK-OH), the Kd in test [4] worked out at 60.6 ± 4 µM; at human Survivin K62A [5] it was 31.3 ± 2 µM.

For ARTKQTARKSTG [histone H3 N-terminal peptide ARTKQTARKSTG, unmodified], the Kd in test [6] stood at 5.21 ± 0.39 µM; with human Survivin wild type [7], 11.8 ± 1 µM; in test [8], 12.9 ± 1.4 µM; with human Survivin wild type [9], 21 ± 1.8 µM; with human Survivin wild type [10], 21.4 ± 3.2 µM; with human Survivin wild type [12], 13.3 ± 0.7 µM. For the same molecule, the Kd was 9.67 ± 0.31 µM in the test with human Survivin wild type [13], 30.2 ± 1.2 µM with human Survivin wild type [14] and 17.1 ± 0.8 µM in the test with human Survivin wild type [15]. Further, the dH in test [6] is -2690 ± 40 cal/mol; in the test with human Survivin wild type [7] it was -2490 ± 60 cal/mol; in [8], -2720 ± 60 cal/mol; with human Survivin wild type [9] it was -1890 ± 40 cal/mol; with human Survivin wild type [10] it was -4320 ± 230 cal/mol; in the test with human Survivin wild type [12] it was -3210 ± 50 cal/mol. Besides, the values for the dH in the test with human Survivin wild type [13], with human Survivin wild type [14] and in the test with human Survivin wild type [15] were -2790 ± 20 cal/mol, -3430 ± 50 cal/mol and -3320 ± 50 cal/mol, respectively. Besides, the “stoichiometry N” value was found to be 1.15 ± 0.01 in test [6]; 1.26 ± 0.01 in the test with human Survivin wild type [7]; 1.34 ± 0.02 in test [8]; 1.56 ± 0.02 with human Survivin wild type [9]; 1.37 ± 0.04 in the test with human Survivin wild type [10]; 1.36 ± 0.01 in the test with human Survivin wild type [12]. Moreover, the “stoichiometry N” value was found to be 1.29 ± 0.01 in the test with human Survivin wild type [13], 1.32 ± 0.01 with human Survivin wild type [14] and 1.33 ± 0.01 with human Survivin wild type [15]. In addition, the binding result in the test with human Survivin K62A [11] is listed as “binds”.

For the molecule AR[pT]K [histone H3 N-terminal peptide ARTphK, phosphorylated on T3], in test [16], the dissociation constant (Kd) amounted to 61.7 µM, the dH was -2120 cal/mol and the stoichiometry N came to 1.05.

As for AR[pT]KQTARKSTG [histone H3 N-terminal peptide ARTphKQTARKSTG, phosphorylated on T3], the dH was -4570 ± 40 cal/mol in test [6]; -5640 ± 20 cal/mol with human Survivin wild type [7]; -870 ± 15 cal/mol in test [8]; -670 ± 50 cal/mol with human Survivin wild type [9]; -6850 ± 20 cal/mol with human Survivin wild type [10]; -4650 ± 50 cal/mol with human Survivin wild type [12]. The results for the dH with human Survivin wild type [13], with human Survivin wild type [14] and with human Survivin wild type [15] were -4880 ± 30 cal/mol, -4130 ± 220 cal/mol and -4720 ± 60 cal/mol, respectively. The “stoichiometry N” value in test [6] turned out to be 1.09 ± 0.004; in the test with human Survivin wild type [7], 1.13 ± 0.001; in test [8] it was 1.04 ± 0.01; with human Survivin wild type [9] it was 1.35 ± 0.06; in the test with human Survivin wild type [10], 1.01 ± 0.002; with human Survivin wild type [12], 1.12 ± 0.01. In addition, the “stoichiometry N” value in the test with human Survivin wild type [13] is 1.03 ± 0.002; in the test with human Survivin wild type [14] it was 1.23 ± 0.02; with human Survivin wild type [15] it was 1.2 ± 0.01.

Take ARTK [histone H3 N-terminal peptide ARTK, unmodified]: in [16], the equilibrium dissociation constant (Kd) was found to be 60.6 µM, the dH is -3160 cal/mol and the stoichiometry N turned out to be 1.27.

The values above are taken from paper PMC3327328 (Molecular Biology of the Cell, 2012).
